# In ChEMBL document CHEMBL3098102, “1,2,3-Triazole-derived naphthalimides as a novel type of potential antimicrobial agents: synthesis, antimicrobial activity, interaction with calf thymus DNA and human serum albumin” (Bioorg Med Chem Lett, 2014):
# Experiments:
# Format in all cases: functional
# Shigella dysenteriae = assay: Antimicrobial activity against Shigella dysenteriae after 24 hrs by two-fold serial dilution method
# Pseudomonas aeruginosa = assay: Antimicrobial activity against Pseudomonas aeruginosa after 24 hrs by two-fold serial dilution method
# How it was run: (§1)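 MIC read by broth microdilution in microdilution plates.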
# [1] = Antimicrobial activity against Bacillus proteus after 24 hrs by two-fold serial dilution method; how it was run: as §1
# Bacillus subtilis = assay: Antimicrobial activity against Bacillus subtilis after 24 hrs by two-fold serial dilution method; how it was run: as §1
# Saccharomyces cerevisiae = assay: Antimicrobial activity against Saccharomyces cerevisiae by two-fold serial dilution method; how it was run: as §1
# Aspergillus flavus = assay: Antimicrobial activity against Aspergillus flavus after 24 hrs by two-fold serial dilution method; how it was run: as §1
# Candida albicans = assay: Antimicrobial activity against Candida albicans after 24 hrs by two-fold serial dilution method; how it was run: as §1
# Escherichia coli [2] = assay: Antimicrobial activity against Escherichia coli DH52 after 24 hrs by two-fold serial dilution method; conditions: DH52, 24 h
# Micrococcus luteus = assay: Antimicrobial activity against Micrococcus luteus ATCC 4698 after 24 hrs by two-fold serial dilution method; conditions: ATCC 4698, 24 h
# Staphylococcus aureus [3] = assay: Antimicrobial activity against methicillin-resistant Staphylococcus aureus N315 after 24 hrs by two-fold serial dilution method; conditions: N315, 24 h
# Staphylococcus aureus [4] = assay: Antimicrobial activity against Staphylococcus aureus ATCC 25923 after 24 hrs by two-fold serial dilution method; conditions: ATCC 25923, 24 h
# Escherichia coli [5] = assay: Ratio of chloromycin MIC to compound MIC for Escherichia coli DH52 after 24 hrs by two-fold serial dilution method
smiles,measurement,setting,value
O=C(N[C@H](CO)[C@H](O)c1ccc([N+](=O)[O-])cc1)C(Cl)Cl [CHLORAMPHENICOL],MIC,Shigella dysenteriae,32 µg/mL
same,MIC,Pseudomonas aeruginosa,4 µg/mL
same,MIC,[1],32 µg/mL
same,MIC,Bacillus subtilis,32 µg/mL
Cl.Cl.O=C1c2cccc3c(Br)ccc(c23)C(=O)N1N(Cc1cn(Cc2ccccc2F)nn1)Cc1cn(Cc2ccccc2F)nn1,MIC,Saccharomyces cerevisiae,> 512 µg/mL
same,MIC,Aspergillus flavus,64 µg/mL
same,MIC,Candida albicans,> 512 µg/mL
same,MIC,Shigella dysenteriae,> 512 µg/mL
same,MIC,Pseudomonas aeruginosa,> 512 µg/mL
same,MIC,Escherichia coli [2],16 µg/mL
same,MIC,[1],> 512 µg/mL
same,MIC,Micrococcus luteus,256 µg/mL
same,MIC,Bacillus subtilis,> 512 µg/mL
same,MIC,Staphylococcus aureus [3],> 512 µg/mL
same,MIC,Staphylococcus aureus [4],> 512 µg/mL
O=C1c2cccc3c(Br)ccc(c23)C(=O)N1N(Cc1cn(Cc2ccccc2Cl)nn1)Cc1cn(Cc2ccccc2Cl)nn1,Ratio,Escherichia coli [5],2
same,MIC,Saccharomyces cerevisiae,> 512 µg/mL
same,MIC,Aspergillus flavus,> 512 µg/mL
same,MIC,Candida albicans,64 µg/mL
same,MIC,Shigella dysenteriae,> 512 µg/mL
same,MIC,Pseudomonas aeruginosa,> 512 µg/mL
same,MIC,Escherichia coli [2],4 µg/mL
same,MIC,[1],> 512 µg/mL
same,MIC,Micrococcus luteus,128 µg/mL
same,MIC,Bacillus subtilis,> 512 µg/mL
same,MIC,Staphylococcus aureus [3],512 µg/mL
same,MIC,Staphylococcus aureus [4],> 512 µg/mL
Cl.Cl.Cl.Cl.O=C1c2cccc3c(Br)ccc(c23)C(=O)N1N(Cc1cn(Cc2cccc(Cl)c2)nn1)Cc1cn(Cc2cccc(Cl)c2)nn1,Ratio,Escherichia coli [5],2
same,MIC,Saccharomyces cerevisiae,64 µg/mL
same,MIC,Aspergillus flavus,> 512 µg/mL
same,MIC,Candida albicans,16 µg/mL
same,MIC,Shigella dysenteriae,512 µg/mL
same,MIC,Pseudomonas aeruginosa,64 µg/mL
same,MIC,Escherichia coli [2],2 µg/mL
same,MIC,[1],512 µg/mL
same,MIC,Micrococcus luteus,> 512 µg/mL
same,MIC,Bacillus subtilis,256 µg/mL
same,MIC,Staphylococcus aureus [3],256 µg/mL
same,MIC,Staphylococcus aureus [4],256 µg/mL
O=C1c2cccc3c(Br)ccc(c23)C(=O)N1N(Cc1cn(Cc2ccccc2F)nn1)Cc1cn(Cc2ccccc2F)nn1,MIC,Saccharomyces cerevisiae,> 512 µg/mL
same,MIC,Aspergillus flavus,64 µg/mL
same,MIC,Candida albicans,> 512 µg/mL
same,MIC,Shigella dysenteriae,> 512 µg/mL
same,MIC,Pseudomonas aeruginosa,> 512 µg/mL
same,MIC,Escherichia coli [2],32 µg/mL
same,MIC,[1],> 512 µg/mL
same,MIC,Micrococcus luteus,256 µg/mL
same,MIC,Bacillus subtilis,> 512 µg/mL
same,MIC,Staphylococcus aureus [3],> 512 µg/mL
same,MIC,Staphylococcus aureus [4],> 512 µg/mL
CCn1cc(C(=O)O)c(=O)c2cc(F)c(N3CCNCC3)cc21 [NORFLOXACIN],MIC,Shigella dysenteriae,2 µg/mL
same,MIC,Pseudomonas aeruginosa,1 µg/mL
same,MIC,Escherichia coli [2],2 µg/mL
same,MIC,[1],2 µg/mL
same,MIC,Micrococcus luteus,1 µg/mL
same,MIC,Bacillus subtilis,2 µg/mL
same,MIC,Staphylococcus aureus [3],1 µg/mL
same,MIC,Staphylococcus aureus [4],4 µg/mL
Cl.Cl.Cl.Cl.Cl.Cl.O=C1c2cccc3c(Br)ccc(c23)C(=O)N1N(Cc1cn(Cc2ccc(Cl)c(Cl)c2)nn1)Cc1cn(Cc2ccc(Cl)c(Cl)c2)nn1,Ratio,Escherichia coli [5],2
same,MIC,Saccharomyces cerevisiae,32 µg/mL
same,MIC,Aspergillus flavus,> 512 µg/mL
same,MIC,Candida albicans,256 µg/mL
same,MIC,Shigella dysenteriae,> 512 µg/mL
same,MIC,Pseudomonas aeruginosa,256 µg/mL
same,MIC,Escherichia coli [2],0.5 µg/mL
same,MIC,[1],256 µg/mL
same,MIC,Micrococcus luteus,512 µg/mL
same,MIC,Bacillus subtilis,512 µg/mL
same,MIC,Staphylococcus aureus [3],256 µg/mL
same,MIC,Staphylococcus aureus [4],256 µg/mL
Cl.Cl.Cl.Cl.O=C1c2cccc3c(Br)ccc(c23)C(=O)N1N(Cc1cn(Cc2ccc(Cl)cc2)nn1)Cc1cn(Cc2ccc(Cl)cc2)nn1,Ratio,Escherichia coli [5],2
same,MIC,Saccharomyces cerevisiae,> 512 µg/mL
same,MIC,Aspergillus flavus,256 µg/mL
same,MIC,Candida albicans,> 512 µg/mL
same,MIC,Shigella dysenteriae,256 µg/mL
same,MIC,Pseudomonas aeruginosa,512 µg/mL
same,MIC,Escherichia coli [2],2 µg/mL
same,MIC,[1],> 512 µg/mL
same,MIC,Micrococcus luteus,32 µg/mL
same,MIC,Bacillus subtilis,256 µg/mL
same,MIC,Staphylococcus aureus [3],512 µg/mL
same,MIC,Staphylococcus aureus [4],256 µg/mL
CCCCn1cc(CN(Cc2cn(CCCC)nn2)N2C(=O)c3cccc4c(Br)ccc(c34)C2=O)nn1.Cl.Cl,MIC,Saccharomyces cerevisiae,> 512 µg/mL
same,MIC,Aspergillus flavus,64 µg/mL
same,MIC,Candida albicans,> 512 µg/mL
same,MIC,Shigella dysenteriae,> 512 µg/mL
same,MIC,Pseudomonas aeruginosa,> 512 µg/mL
same,MIC,Escherichia coli [2],> 512 µg/mL
same,MIC,[1],> 512 µg/mL
same,MIC,Micrococcus luteus,> 512 µg/mL
same,MIC,Bacillus subtilis,512 µg/mL
same,MIC,Staphylococcus aureus [3],> 512 µg/mL
same,MIC,Staphylococcus aureus [4],> 512 µg/mL
CCCCn1cc(CN(Cc2cn(CCCC)nn2)N2C(=O)c3cccc4c(Br)ccc(c34)C2=O)nn1,MIC,Saccharomyces cerevisiae,> 512 µg/mL
same,MIC,Aspergillus flavus,64 µg/mL
same,MIC,Candida albicans,> 512 µg/mL
same,MIC,Shigella dysenteriae,> 512 µg/mL
same,MIC,Pseudomonas aeruginosa,> 512 µg/mL
same,MIC,Escherichia coli [2],> 512 µg/mL
same,MIC,[1],> 512 µg/mL
same,MIC,Micrococcus luteus,> 512 µg/mL
same,MIC,Bacillus subtilis,> 512 µg/mL
same,MIC,Staphylococcus aureus [3],> 512 µg/mL
same,MIC,Staphylococcus aureus [4],> 512 µg/mL
Cl.Cl.O=C1c2cccc3c(Br)ccc(c23)C(=O)N1N(Cc1cn(Cc2ccc(F)cc2)nn1)Cc1cn(Cc2ccc(F)cc2)nn1,MIC,Saccharomyces cerevisiae,> 512 µg/mL
same,MIC,Aspergillus flavus,512 µg/mL
same,MIC,Candida albicans,> 512 µg/mL
same,MIC,Shigella dysenteriae,> 512 µg/mL
same,MIC,Pseudomonas aeruginosa,> 512 µg/mL
same,MIC,Escherichia coli [2],32 µg/mL
same,MIC,[1],512 µg/mL
same,MIC,Micrococcus luteus,512 µg/mL
same,MIC,Bacillus subtilis,> 512 µg/mL
same,MIC,Staphylococcus aureus [3],> 512 µg/mL
same,MIC,Staphylococcus aureus [4],> 512 µg/mL
Cl.Cl.O=C1c2cccc3c(Br)ccc(c23)C(=O)N1N(Cc1cn(Cc2ccc(F)cc2F)nn1)Cc1cn(Cc2ccc(F)cc2F)nn1,MIC,Saccharomyces cerevisiae,> 512 µg/mL
same,MIC,Aspergillus flavus,> 512 µg/mL
same,MIC,Candida albicans,512 µg/mL
same,MIC,Shigella dysenteriae,> 512 µg/mL
same,MIC,Pseudomonas aeruginosa,> 512 µg/mL
same,MIC,Escherichia coli [2],32 µg/mL
same,MIC,[1],> 512 µg/mL
same,MIC,Micrococcus luteus,512 µg/mL
same,MIC,Bacillus subtilis,128 µg/mL
same,MIC,Staphylococcus aureus [3],> 512 µg/mL
same,MIC,Staphylococcus aureus [4],> 512 µg/mL
O=C1c2cccc3c(Br)ccc(c23)C(=O)N1N(Cc1cn(Cc2ccc([N+](=O)[O-])cc2)nn1)Cc1cn(Cc2ccc([N+](=O)[O-])cc2)nn1,MIC,Saccharomyces cerevisiae,> 512 µg/mL
same,MIC,Aspergillus flavus,> 512 µg/mL
same,MIC,Candida albicans,> 512 µg/mL
same,MIC,Shigella dysenteriae,> 512 µg/mL
same,MIC,Pseudomonas aeruginosa,> 512 µg/mL
same,MIC,Escherichia coli [2],256 µg/mL
same,MIC,[1],> 512 µg/mL
same,MIC,Micrococcus luteus,512 µg/mL
same,MIC,Bacillus subtilis,256 µg/mL
same,MIC,Staphylococcus aureus [3],> 512 µg/mL
same,MIC,Staphylococcus aureus [4],> 512 µg/mL
